Active and inactive are the calls of the source. No cut-off for these calls is given here.
What was measured:
RAW264.7 [1] = assay: Ability to suppress the production of reactive oxygen intermediates by activated RAW 264.7 macrophages from BALB/c mice at 4 ug/ml; type: functional
Summary of the method: (§1)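 RAW 264.7 cells were grown in DMEM with 5% FCS and LPS-activated (1 µg/mL, 24 h). Cells (5 × 10^5 in 0.5 mL) were incubated 24 h with cannabinoids dissolved in ethanol and diluted in Hanks. Luminol and zymosan were then added and chemiluminescence was read immediately. Mean ± SD of three pooled experiments.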

RAW264.7 [2] = assay: Ability to suppress the production of reactive oxygen intermediates by activated RAW 264.7 macrophages from BALB/c mice at 8 ug/ml; type: functional; summary of the method: as §1
[3] = system: Peritoneal macrophage cell; assay: Ability to suppress TNFalpha production by LPS-activated peritoneal macrophages form C57BL/6 mice at 8 ug/ml; type: functional
Cannabinoid receptor 1 = Cannabinoid receptor 1 (Rattus norvegicus, UniProt P20272); assay: Displacement of [3H]HU243 from CB1 receptor in Sabra rat brain
[4] = system: Peritoneal macrophage cell; assay: Ability to suppress […] production by LPS-activated peritoneal macrophages form C57BL/6 mice at 4 ug/ml; type: functional, cell-based; settings: Mus musculus
Summary of the method: (§2)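 Elicited peritoneal macrophages were prepared as for TNF. They were exposed to ethanol-dissolved cannabinoids diluted in DMEM, plus LPS 1 µg/mL, for 24 h. Nitrite in 100 µL supernatant was mixed with an equal volume of Griess reagent for 10 min at room temperature and read at 550 nm. Values came from a nitrite standard curve. Mean ± SD of three pooled experiments.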

[5] = system: Peritoneal macrophage cell; assay: Ability to suppress […] production by LPS-activated peritoneal macrophages form C57BL/6 mice at 8 ug/ml; type: functional, cell-based; settings: Mus musculus; summary of the method: as §2
[6] = system: Peritoneal macrophage cell; assay: Ability to suppress TNFalpha production by LPS-activated peritoneal macrophages form C57BL/6 mice at 4 ug/ml; type: functional, cell-based; settings: Mus musculus
[7] = system: Peritoneal macrophage cell; assay: Ability to suppress […] production by LPS-activated peritoneal macrophages form C57BL/6 mice at 1 ug/ml; type: functional, cell-based; settings: Mus musculus; summary of the method: as §2

Cannabinoid receptor 1, sequence (P20272 whole entry): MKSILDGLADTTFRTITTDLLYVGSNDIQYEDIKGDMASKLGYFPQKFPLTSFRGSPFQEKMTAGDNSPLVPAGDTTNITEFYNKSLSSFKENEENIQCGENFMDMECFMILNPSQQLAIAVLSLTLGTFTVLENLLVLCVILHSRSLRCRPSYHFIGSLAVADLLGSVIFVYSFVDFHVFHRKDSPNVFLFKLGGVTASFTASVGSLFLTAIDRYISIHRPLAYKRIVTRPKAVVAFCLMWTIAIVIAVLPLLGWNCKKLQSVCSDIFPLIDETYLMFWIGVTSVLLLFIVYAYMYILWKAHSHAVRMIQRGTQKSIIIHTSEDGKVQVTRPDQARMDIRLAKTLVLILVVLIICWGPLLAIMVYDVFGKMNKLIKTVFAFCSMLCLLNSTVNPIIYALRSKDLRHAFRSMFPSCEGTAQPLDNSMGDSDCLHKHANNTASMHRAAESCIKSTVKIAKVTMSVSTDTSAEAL

SMILES | Activity (RAW264.7 [1]; Mus musculus) | Activity (RAW264.7 [2]; Mus musculus) | Activity ([3]; Mus musculus) | Ki (Cannabinoid receptor 1) [nM] | Activity (RAW264.7 [2]) [%] | Activity [4] | Activity [5] | Activity [6] | Activity [3] [%] | Activity (RAW264.7 [1]) [%] | Activity [7]
CCCCCCC(C)(C)c1cc(O)c(C2C=C(C)CC[C@H]2C(C)C)c(O)c1 (some centres not stated) | inactive | inactive | inactive | 124 |  |  |  |  |  |  | 
CCCCCCC(C)(C)c1cc(O)c(C2CC(C)CC[C@H]2C(C)C)c(O)c1 (some centres not stated) |  |  | inactive | 17 | 25 |  |  |  |  |  | 
C=C(C)[C@@H]1CCC(C)CC1c1c(O)cc(CCCCC)cc1O (some centres not stated) |  |  |  |  |  | Active | Active |  |  |  | 
CCCCCc1cc(O)c(C2C=C(C)CC[C@H]2C(C)C)c(O)c1 (some centres not stated) | Active |  |  | > 1000 |  | Active | Active | Active |  |  | 
C=C(C)[C@@H]1CCC(C)=CC1c1c(O)cc(C(C)(C)CCCCCC)cc1O (some centres not stated) | Active |  |  | > 10000 | 60 | Active | Active | Active | 73 |  | 
C=C(C)[C@@H]1CCC(C)=C[C@H]1c1c(O)cc(CCCCC)cc1O [CANNABIDIOL] |  | Active | Active |  |  | Active | Active |  |  | 12 | 
CCCCCc1cc(O)c(C2CC(C)CC[C@H]2C(C)C)c(O)c1 (some centres not stated) | Active |  |  | 145 |  | Active | Active | Active |  |  | Active

Reference: ChEMBL document CHEMBL1149434 (J Med Chem, 2006)
